# Experiments:
# Mus musculus [1] = assay: Toxicity in C3H mouse allografted with mouse Gardner lymphosarcoma assessed as lethality at 0.30 mg/kg, ip administered daily for 8 to 10 days; format: organism-based; parameters: dose 0.3 mg/kg, route intraperitoneal; details: in vivo, 0.3 mg/kg
# How it was run: (§1)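 Tumor-bearing mice given sulfate salts ip daily for 8–10 days; values are the average of one or more tests. Toxic means lethal to ≥5 of 10 animals per group.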
# Mus musculus [2] = assay: Toxicity in C3H mouse allografted with mouse Gardner lymphosarcoma assessed as lethality at 0.40 mg/kg, ip administered daily for 8 to 10 days; format: organism-based; parameters: dose 0.4 mg/kg, route intraperitoneal; details: in vivo, 0.4 mg/kg; how it was run: as §1
# [3] = Antitumor activity against mouse Gardner lymphosarcoma allografted in C3H mouse assessed as tumor growth inhibition at 0.20 mg/kg, ip administered daily for 8 to 10 days; format: functional; details: route intraperitoneal, read-out: TGI
# How it was run: (§2)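 Gardner lymphosarcoma in C3H mice; sulfate salts unless noted, given ip daily for 8–10 days, treatment starting 8 days after tumor implantation. Tumor growth inhibition scored as –, 0–25%; +, 26–50%; ++, 51–75%; +++, 76–100%; T, lethal to ≥5 of 10 animals per group. Average of one or more tests.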
# B16 [4] = assay: Antitumor activity against mouse B16 cells allografted in C57BL/6 mouse assessed as prolongation of host survival at 0.30 mg/kg, ip administered on days 1,5 and 9; format: functional; details: route intraperitoneal
# How it was run: (§3)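 B16 melanoma cells (10⁶ inoculum) implanted ip in C57BL/6 mice; groups of 10. Sulfate salts unless noted, given ip on days 1, 5 and 9. Single test. Survival prolongation is expressed as percent versus controls, with survivors counted on day 60. Toxic means deaths of ≥5 of 10 animals before the first control death.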
# Mus musculus [5] = assay: Toxicity in C57BL/6 mouse allografted with mouse B16 cells assessed as animal death at 0.90 mg/kg, ip administered on days 1,5 and 9; format: organism-based; parameters: dose 0.9 mg/kg, route intraperitoneal; details: in vivo, 0.9 mg/kg; how it was run: as §3
# [6] = Antitumor activity against mouse Gardner lymphosarcoma allografted in C3H mouse assessed as tumor growth inhibition at 0.10 mg/kg, ip administered daily for 8 to 10 days; format: functional; details: route intraperitoneal, read-out: TGI; how it was run: as §2
# Mus musculus [7] = assay: Toxicity in C57BL/6 mouse allografted with mouse B16 cells assessed as animal death at 0.60 mg/kg, ip administered on days 1,5 and 9; format: organism-based; parameters: dose 0.6 mg/kg, route intraperitoneal; details: in vivo, 0.6 mg/kg; how it was run: as §3
# B16 [8] = assay: Antitumor activity against mouse B16 cells allografted in C57BL/6 mouse assessed as prolongation of host survival at 1.20 mg/kg, ip administered on days 1,5 and 9; format: functional; details: route intraperitoneal; how it was run: as §3
# B16 [9] = assay: Antitumor activity against mouse B16 cells allografted in C57BL/6 mouse assessed as prolongation of host survival at 0.90 mg/kg, ip administered on days 1,5 and 9; format: functional; details: route intraperitoneal; how it was run: as §3
# CHO [10] = assay: Mitotic arrest in CHO cells assessed as increase in cell accumulation at 0.02 ug/ml; format: functional, Cricetulus griseus
# How it was run: (§4)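 Chinese hamster ovary cells in tissue culture, scored for mitotic arrest as increase in cells in mitotic arrest over control: +++, 40–50%; ++, 15–40%; +, 10–15%; ±, 7–10%; –, 3–7%. Cytotoxicity noted separately.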
# CHO [11] = assay: Mitotic arrest in CHO cells assessed as increase in cell accumulation at 0.2 ug/ml; format: functional, Cricetulus griseus; how it was run: as §4
# [12] = Antitumor activity against mouse Ridgway osteogenic sarcoma allografted in AKR mouse assessed as tumor growth inhibition at 0.05 mg/kg, ip administered daily for 8 to 10 days compound treatment commenced 8 days after tumor implantation; format: functional; details: route intraperitoneal, read-out: TGI
# [13] = Antitumor activity against mouse P1534 cells allografted in DBA2 mouse assessed as tumor growth inhibition at 0.10 mg/kg, ip administered daily for 8 to 10 days; format: functional; details: route intraperitoneal, read-out: TGI
# How it was run: (§5)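 P1534(J) leukemia implanted sc in DBA2 mice; sulfate salts dosed ip daily for 8–10 days. Growth inhibition scored –, 0–25%; +, 26–50%; ++, 51–75%; +++, 76–100%; T, lethal to ≥5 of 10 animals per group. Average of one or more tests.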
# [14] = Antitumor activity against mouse Ridgway osteogenic sarcoma allografted in AKR mouse assessed as tumor growth inhibition at 0.10 mg/kg, ip administered daily for 8 to 10 days compound treatment commenced 8 days after tumor implantation; format: functional; details: route intraperitoneal, read-out: TGI
# [15] = Antitumor activity against mouse Ridgway osteogenic sarcoma allografted in AKR mouse assessed as tumor growth inhibition at 0.40 mg/kg, ip administered daily for 8 to 10 days compound treatment commenced 8 days after tumor implantation; format: functional; details: route intraperitoneal, read-out: TGI
# [16] = Antitumor activity against mouse Gardner lymphosarcoma allografted in C3H mouse assessed as tumor growth inhibition at 0.40 mg/kg, ip administered daily for 8 to 10 days; format: functional; details: route intraperitoneal, read-out: TGI; how it was run: as §2
# CHO [17] = assay: Mitotic arrest in CHO cells assessed as increase in cell accumulation at 0.002 ug/ml; format: functional, Cricetulus griseus; how it was run: as §4
# [18] = Toxicity in iv dosed mouse assessed as lethality; format: organism-based; details: in vivo
# [19] = Antitumor activity against mouse Gardner lymphosarcoma allografted in C3H mouse assessed as tumor growth inhibition at 0.05 mg/kg, ip administered daily for 8 to 10 days; format: functional; details: route intraperitoneal, read-out: TGI; how it was run: as §2
# B16 [20] = assay: Antitumor activity against mouse B16 cells allografted in C57BL/6 mouse assessed as prolongation of host survival at 0.60 mg/kg, ip administered on days 1,5 and 9; format: functional; details: route intraperitoneal; how it was run: as §3
# [21] = Antitumor activity against mouse Ridgway osteogenic sarcoma allografted in AKR mouse assessed as tumor growth inhibition at 0.20 mg/kg, ip administered daily for 8 to 10 days compound treatment commenced 8 days after tumor implantation; format: functional; details: route intraperitoneal, read-out: TGI
# [22] = Antitumor activity against mouse P1534 cells allografted in DBA2 mouse assessed as tumor growth inhibition at 0.30 mg/kg, ip administered daily for 8 to 10 days; format: functional; details: route intraperitoneal, read-out: TGI; how it was run: as §5
# P388/VCR [23] = assay: Antitumor activity against mouse P388/VCR cells allografted in CD2F1 mouse assessed as increase in host lifespan at 1.08 mg/kg, ip administered on days 1, 5 and 9; format: functional; details: route intraperitoneal
# How it was run: (§6)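 Groups of eight male CD2F1 mice bearing P388 leukemia, run at NCI. Sulfate salts given ip on days 1, 5 and 9. Read-out is percent increase in lifespan.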
# [24] = Antitumor activity against mouse P1534 cells allografted in DBA2 mouse assessed as tumor growth inhibition at 0.40 mg/kg, ip administered daily for 8 to 10 days; format: functional; details: route intraperitoneal, read-out: TGI; how it was run: as §5
# P388/S [25] = assay: Antitumor activity against mouse P388/S cells allografted in CD2F1 mouse assessed as increase in host lifespan at 0.648 mg/kg, ip administered on days 1, 5 and 9; format: functional; details: route intraperitoneal; how it was run: as §6
# P388/S [26] = assay: Antitumor activity against mouse P388/S cells allografted in CD2F1 mouse assessed as increase in host lifespan at 1.08 mg/kg, ip administered on days 1, 5 and 9; format: functional; details: route intraperitoneal; how it was run: as §6
# P388/VCR [27] = assay: Antitumor activity against mouse P388/VCR cells allografted in CD2F1 mouse assessed as increase in host lifespan at 0.648 mg/kg, ip administered on days 1, 5 and 9; format: functional; details: route intraperitoneal; how it was run: as §6
# P388/S [28] = assay: Antitumor activity against mouse P388/S cells allografted in CD2F1 mouse assessed as increase in host lifespan at 1.80 mg/kg, ip administered on days 1, 5 and 9; format: functional; details: dose 1.8 mg/kg; route intraperitoneal
# How it was run: (§7)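 Groups of eight male CD2F1 mice, tested at the NCI. Compounds were given as sulfate salts, dosed in mg/kg ip on days 1, 5 and 9. Activity was read as percent increase in lifespan against the leukemia line.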
# P388/VCR [29] = assay: Antitumor activity against mouse P388/VCR cells allografted in B6D2F1 mouse assessed as increase in host lifespan at 1.20 mg/kg, ip administered on days 1, 5 and 9; format: functional; details: dose 1.2 mg/kg; route intraperitoneal
# How it was run: (§8)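 P388/VCR leukemia in groups of 10 B6D2F1 mice, run at Lilly using the cell strain received from NCI. Sulfate salts given ip on days 1, 5 and 9. Read-out is percent increase in lifespan.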
# P388/VCR [30] = assay: Antitumor activity against mouse P388/VCR cells allografted in B6D2F1 mouse assessed as increase in host lifespan at 0.90 mg/kg, ip administered on days 1, 5 and 9; format: functional; details: dose 0.9 mg/kg; route intraperitoneal; how it was run: as §8
# [31] = Antitumor activity against mouse P1534 cells allografted in DBA2 mouse assessed as tumor growth inhibition at 0.20 mg/kg, ip administered daily for 8 to 10 days; format: functional; details: route intraperitoneal, read-out: TGI; how it was run: as §5
# Mus musculus [32] = assay: Toxicity in CD2F1 mouse allografted with mouse P388/VCR cells at 3.00 mg/kg, ip administered on days 1, 5 and 9; format: organism-based; parameters: dose 3 mg/kg, route intraperitoneal; details: in vivo
# Mus musculus [33] = assay: Toxicity in CD2F1 mouse allografted with mouse P388/S cells at 3.00 mg/kg, ip administered on days 1, 5 and 9; format: organism-based; parameters: dose 3 mg/kg, route intraperitoneal; details: in vivo
# P388/VCR [34] = assay: Antitumor activity against mouse P388/VCR cells allografted in B6D2F1 mouse assessed as increase in host lifespan at 0.60 mg/kg, ip administered on days 1, 5 and 9; format: functional; details: dose 0.6 mg/kg; route intraperitoneal; how it was run: as §8
# [35] = Antitumor activity against mouse P1534 cells allografted in DBA2 mouse assessed as tumor growth inhibition at 0.25 mg/kg, ip administered daily for 8 to 10 days; format: functional; details: route intraperitoneal, read-out: TGI; how it was run: as §5
# P388/VCR [36] = assay: Antitumor activity against mouse P388/VCR cells allografted in CD2F1 mouse assessed as increase in host lifespan at 1.80 mg/kg, ip administered on days 1, 5 and 9; format: functional; details: dose 1.8 mg/kg; route intraperitoneal; how it was run: as §7
compound,measurement,setting,value
CC[C@]1(O)C[C@H]2CN(CCc3c([nH]c4ccccc34)[C@@](C(=O)OC)(c3cc4c(cc3OC)N(C)[C@H]3[C@@](O)(C(=O)NC5CCSC5=O)[C@H](O)[C@]5(CC)C=CCN6CC[C@]43[C@@H]65)C2)C1.O=S(=O)(O)O (some centres not stated),Activity,Mus musculus [1],Toxic
same,Activity,Mus musculus [2],Toxic
same,inhibition in vivo at 0.2 mg/kg,[3],0%
same,survival at 0.3 mg/kg,B16 [4],94%
same,Activity,Mus musculus [5],Toxic
same,inhibition in vivo at 0.1 mg/kg,[6],0%
same,Activity,Mus musculus [7],Toxic
CC[C@]1(O)C[C@H]2CN(CCc3c([nH]c4ccccc34)[C@@](C(=O)OC)(c3cc4c(cc3OC)N(C)[C@H]3[C@@](O)(C(=O)NCCO)[C@H](O)[C@]5(CC)C=CCN6CC[C@]43[C@@H]65)C2)C1.O=S(=O)(O)O,survival at 1.2 mg/kg,B16 [8],93%
same,survival at 0.9 mg/kg,B16 [9],97%
same,Activity,CHO [10],15%
same,Activity,CHO [11],15%
same,inhibition in vivo at 0.05 mg/kg,[12],51%
same,inhibition in vivo at 0.1 mg/kg,[13],51%
same,inhibition in vivo at 0.1 mg/kg,[14],76%
same,inhibition in vivo at 0.4 mg/kg,[15],76%
same,inhibition in vivo at 0.2 mg/kg,[3],76%
same,inhibition in vivo at 0.4 mg/kg,[16],76%
same,Activity,CHO [17],3%
same,LD50,[18],4.4 mg/kg
same,inhibition in vivo at 0.05 mg/kg,[19],76%
same,survival at 0.6 mg/kg,B16 [20],51%
same,inhibition in vivo at 0.2 mg/kg,[21],76%
same,inhibition in vivo at 0.1 mg/kg,[6],76%
CC[C@]1(O)C[C@@H]2CN(CCc3c([nH]c4ccccc34)[C@@](C(=O)OC)(c3cc4c(cc3OC)N(C)[C@H]3[C@@](O)(C(=O)OC)[C@H](OC(C)=O)[C@]5(CC)C=CCN6CC[C@]43[C@@H]65)C2)C1.O=S(=O)(O)O [VINBLASTINE SULFATE],inhibition in vivo at 0.3 mg/kg,[22],0%
same,Activity,P388/VCR [23],12%
same,inhibition in vivo at 0.4 mg/kg,[24],51%
same,Activity,P388/S [25],75%
same,Activity,CHO [10],15%
same,Activity,CHO [11],40%
same,Activity,P388/S [26],96%
same,Activity,P388/VCR [27],17%
same,Activity,P388/S [28],92%
same,Activity,P388/VCR [29],10%
same,Activity,P388/VCR [30],9%
same,inhibition in vivo at 0.2 mg/kg,[31],0%
same,Activity,CHO [17],3%
same,Activity,Mus musculus [32],Toxic
same,LD50,[18],10 mg/kg
same,Activity,Mus musculus [33],Toxic
same,Activity,P388/VCR [34],9%
same,inhibition in vivo at 0.25 mg/kg,[35],0%
same,Activity,P388/VCR [36],17%
